Active and inactive are the calls of the source. No cut-off for these calls is given here.

The first test is filed under the species Mus musculus. Kind of test: Effective dose in mouse PCA test.
Details: not given
The format is functional. The procedure, abridged:
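Female CFW mice were passively sensitized with 50 µL of diluted homologous IgE-containing serum iv. Two days later compound was given po, 1 h before iv ovalbumin antigen plus Evans Blue dye. Mice were killed after 20 min, and each lesion area was scored as the product of two normal diameters.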
`Cn1c(=O)c2nc[nH]c2n(C)c1=O.O` [THEOPHYLLINE] showed an ED50 of 140 mg/kg.
On the same count and under the same terms, the figure for `CCCc1nc(C)c2c(CC)nnc(O)n12` is 146 mg/kg; for `CCCc1nc(C)c2c(C)nnc(O)n12` it is 109 mg/kg; for `CCCc1nnc(O)n2c(CCC)nc(C)c12` it is 114 mg/kg.

Another test is filed under the species Homo sapiens. Kind of test: Inhibitory activity against histamine release from antigen-challenged, sensitized human basophils; Fluorescent compound, obscuring the histamine assay. The test is classed as functional.
Details: not given
The procedure, abridged:
(§1)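 Histamine release was induced by antigen challenge of sensitized human basophils in vitro. Compounds were first screened at a single concentration. Those reducing release by more than 50% went on to concentration-response testing to estimate IC50. Values are given with standard error and number of experiments.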
Regarding `Cc1nnc(O)n2c(C)nc(C)c12`, the IC50 entry is “Fluoroescent compound, obscuring the histamine assay”.

The species entered for another test is Homo sapiens. Description: Inhibitory activity against histamine release from antigen-challenged, sensitized human basophils. The test is classed as functional. The following applies: Homo sapiens. The procedure, abridged: as §1
For the compound `Cn1c(=O)c2nc[nH]c2n(C)c1=O.O` [THEOPHYLLINE], the IC50 turned out to be 335 µM.
Still for that read-out and setting: the figure for `CCCc1nc(C)c2c(CC)nnc(O)n12` is 15.6 µM; for `CCCc1nc(C)c2c(C)nnc(O)n12` it is 14 µM; for `CCCc1nnc(O)n2c(CCC)nc(C)c12` it is 16 µM.
For the compound `Cc1ncn2c(N(C)C)nncc12`, the IC50 is over 48 µM.
Still for that read-out and setting: the figure for `COc1ccc(-c2ncc3cnnc(O)n23)cc1` is over 48 µM; for `CC(C)CCSc1nncc2cncn12` it is 9 µM.
In the case of `CCCc1nc(C)c2c(CC)nnc(S)n12`, the IC50 is over 48 µM.
Regarding `CC(C)(C)c1nc(Br)c2cnnc(O)n12`, the IC50 is 19 µM.
Still for that read-out and setting: with `Sc1nncc2cnc(-c3cccc(Cl)c3)n12` the figure was over 48 µM.
Consider `COCc1ncc2cnnc(NCCN(C)C)n12`, for which the IC50 was over 48 µM.
For `CCCc1ncn2c(S)nncc12`, the IC50 is over 48 µM.
The same measure, in the same setting: the figure for `Oc1nncc2c(Br)nc(Cc3ccccc3)n12` is over 48 µM; for `c1ccc(-c2cn[nH]c2Nc2nncc3cncn23)cc1` it is 10 µM.
Take `CCCc1nc(C)c2c(C)nnc(S)n12`: the IC50 worked out at 45 µM.
On the same count and under the same terms, with `CCc1nc(C)c2cnnc(SC)n12` the figure was over 48 µM; with `CCc1nnc(O)n2c(C(C)(C)C)nc(C)c12`, 26 µM; with `CCCc1nc(C)c2c(C)nn(Cc3ccccc3)c(=O)n12`, over 48 µM.
`C=CCn1nc(Br)c2c(Br)nc(CCC)n2c1=O`: the IC50 is over 48 µM.
As for `CCCc1nc(C)c2cnnc(SC)n12`, the IC50 is over 48 µM.
For `Cc1nc(C)n2c(S)nncc12`, the IC50 was over 48 µM.
Still for that read-out and setting: with `C=CCSc1nncc2c(C)nc(-c3ccccc3)n12` the figure was over 48 µM; with `CCCc1nc(C)c2c(-c3ccccc3)nnc(O)n12`, over 48 µM.
The same measure, in the same setting: the figure for `COCc1nc(Br)c2c(Br)nnc(O)n12` is over 48 µM; for `Cc1nnc(S)n2c(C)nc(C)c12` it is over 48 µM; for `Cc1ncc2cnnc(S)n12` it is over 48 µM.
Regarding `CCCc1nc(C)c2c(C(C)C)nnc(S)n12`, the IC50 was over 48 µM.
Still for that read-out and setting: the figure for `CCCCCCCCCCCCCCCCCc1ncc2cnnc(S)n12` is over 48 µM.
The same measure, in the same setting: the figure for `CCCc1ncc2cnnc(O)n12` is over 48 µM.
Take `CCCc1nc(C)c2cnn(CC)c(=O)n12`: the IC50 was over 48 µM.
Same read-out and setting: with `CCCc1nc(C)c2c(C)nn(CC(=O)OCC)c(=O)n12` the figure was over 48 µM; with `C=CCn1ncc2cnc(C)n2c1=O`, over 48 µM.
The same measure, in the same setting: the figure for `c1ccc(CNc2nncc3cncn23)cc1` is over 48 µM.
The same measure, in the same setting: the figure for `CNc1nncc2cncn12` is over 48 µM; for `c1ccc(C(c2ccccc2)N2CCN(c3nncc4cncn34)CC2)cc1` it is over 48 µM; for `CC(=O)N(C1=NNCC1)c1nncc2c(C)ncn12` it is over 48 µM.
Consider `COCc1nc(C)c2c(C)nnc(O)n12`, for which the IC50 is over 48 µM.
As for `Cc1nc(C(C)(C)C)n2c(O)nncc12`, the IC50 was 31 µM.
For the compound `c1ncn2c(NC3CCCC3)nncc12`, the IC50 is over 48 µM.
Same read-out and setting: the figure for `Cc1ncn2c(O)nncc12` is over 48 µM.
Same read-out and setting: the figure for `COCc1ncc2cnnc(S)n12` is over 48 µM; for `CCc1ncn2c(O)nncc12` it is over 48 µM.
For `C=C=Cn1nc(C)c2c(C)nc(CCC)n2c1=O`, the IC50 was over 48 µM.
Same read-out and setting: the figure for `CSc1nnc(C)c2c(C)nc(C)n12` is over 48 µM.
The same measure, in the same setting: with `CCCc1nc(C)c2c(C)nnc(SC)n12` the figure was over 48 µM; with `CCc1nc(C)c2cnnc(O)n12`, over 48 µM.
Same read-out and setting: the figure for `COCc1nc(Br)c2cnnc(O)n12` is over 48 µM; for `CCCc1nc(C)c2c(-c3ccccc3)nnc(SC)n12` it is over 48 µM; for `CCCc1nc(C)c2c(C(C)C)nnc(SC)n12` it is over 48 µM.
`CSc1nncc2c(C)ncn12`: the IC50 is over 48 µM.
For `CCc1nnc(O)n2c(C)nc(C)c12`, the IC50 was over 48 µM.
The same measure, in the same setting: with `CCCc1nc(C)c2c(C)nn(CC(O)CO)c(=O)n12` (stereo not given) the figure was over 48 µM; with `C=CCSc1nncc2cnc(CCC)n12`, over 48 µM; with `CCOC(=O)Cn1ncc2cnc(COC)n2c1=O`, over 48 µM.

The next test has as its system Cavia porcellus. Kind of test: Compound was evaluated in the guinea pig anaphylaxis test for in vivo activity; Inactive, treated 12/19, control 16/20. The test is classed as functional, organism-based.
Details: not given
For the compound `Cn1c(=O)c2[nH]cnc2n(C)c1=O`, the result was inactive.

For orientation: ED50 means the dose at which the effect has come halfway, by size or by number of responders. Higher therefore signals weaker potency. The term IC50 denotes the concentration that gives 50% inhibition.
